Laboratory results reported in ChEMBL document CHEMBL1687814, “Testing nucleoside analogues as inhibitors of Bacillus anthracis spore germination in vitro and in macrophage cell culture” (Antimicrob Agents Chemother, 2010).
Active and inactive are the calls of the source. No cut-off for these calls is given here.

Experiments:
[1] = system: Bacillus anthracis; assay: Antibacterial activity against Bacillus anthracis Sterne 34F2 infected in mouse J774A.1 cells assessed as protection against bacteria-induced cytotoxicity using propidium iodide staining after 3 hrs measured every hours for up to 7 hrs; assay type: functional, organism-based
[2] = system: J774.A1; assay: Cytotoxicity against mouse J774A1 cells; assay type: cell-based
Outline: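 Uninfected J774A.1 macrophages, seeded at 8 × 10^5 cells/ml in serum-free DMEM, were given analogues at various final concentrations. Necrosis was assessed by 20 μM propidium iodide fluorescence at 617 nm, in parallel with the infected wells.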

[3] = system: Bacillus anthracis; assay: Inhibition of inosine/L-alanine-induced Bacillus anthracis Sterne 34F2 spore germination pretreated for 15 mins before inosine/L-alanine challenge; assay type: functional, organism-based
[4] = Increase of Bacillus anthracis Sterne 34F2-induced cytotoxicity in mouse J774A.1 cells using propidium iodide staining measured after 5 hrs infection; assay type: cell-based; conditions: bacillus anthracis str. sterne
[5] = system: Bacillus anthracis; assay: Activation of Bacillus anthracis Sterne 34F2 spore germination after 1 hr; assay type: functional, organism-based
[6] = system: Bacillus anthracis; assay: Ratio of IC50 for inosine/L-alanine-induced Bacillus anthracis Sterne 34F2 spore germination to IC50 for Bacillus anthracis Sterne 34F2 infected in mouse J774A.1 cells assessed as protection against bacteria-induced cytotoxicity; assay type: functional
[7] = Bacillus anthracis, Sterne 34F2, J774.A1, read-out: IC50
[8] = Bacillus anthracis, Sterne 34F2, read-out: IC50

SMILES | IC50 [1, 7] | Activity [2] | IC50 [3, 8] | IC50 [1] | IC50 [3] | Activity [4] | Activity [5] | Ratio IC50 [6]
C[C@@H](N)C(=O)O [D-ALANINE] | 20 µM | Non-toxic | 20 µM |  |  |  |  | 
CCN(CC)c1ncnc2c1ncn2[C@@H]1O[C@H](CO)[C@@H](O)[C@H]1O |  | Non-toxic | 310 µM | Not Active |  |  |  | 
Nc1nc(=O)[nH]c2c1ncn2[C@@H]1O[C@H](CO)[C@@H](O)[C@H]1O [ISOGUANOSINE] |  | Non-toxic |  | Not Active | Not Active |  |  | 
CSc1ncnc2c1ncn2[C@@H]1O[C@H](CO)[C@@H](O)[C@H]1O |  | Non-toxic | 320 µM | Not Active |  |  |  | 
OC[C@H]1O[C@@H](n2cnc3c(O)nc(O)nc32)[C@H](O)[C@@H]1O [XANTHOSINE] |  | Non-toxic | 7190 µM | Not Active |  |  |  | 
Nc1nc2c(ncn2[C@@H]2O[C@H](CO)[C@@H](O)[C@H]2O)c(=O)[nH]1 [GUANOSINE] |  | Non-toxic |  | Not Active | Not Active |  |  | 
Nc1nc(Cl)c2nc[nH]c2n1 [6-CHLOROGUANINE] | 200 µM | Non-toxic |  |  | Not Active |  |  | 
OC[C@H]1O[C@@H](n2cnc3c(Cl)ncnc32)[C@H](O)[C@@H]1O |  | Non-toxic |  | Not Active | Not Active |  |  | 
Nc1nc2c(nc(O)n2[C@@H]2O[C@H](CO)[C@@H](O)[C@H]2O)c(=O)[nH]1 [8-HYDROXYGUANOSINE] |  | Non-toxic |  | Not Active | Not Active | Toxic |  | 
Nc1ncnc2c1ccn2[C@@H]1O[C@H](CO)[C@@H](O)[C@H]1O [TUBERCIDIN] |  | Non-toxic |  | Not Active | Not Active |  |  | 
CC(C)=CCNc1ncnc2c1ncn2[C@@H]1O[C@H](CO)[C@@H](O)[C@H]1O [RIBOPRINE] |  | Non-toxic | 360 µM | Not Active |  |  |  | 
Nc1nc(Cl)c2ncn([C@@H]3O[C@H](CO)[C@@H](O)[C@H]3O)c2n1 | 190 µM | Non-toxic | 890 µM |  |  |  |  | 
OC[C@H]1O[C@@H](n2cnc3c(N4CCCCC4)ncnc32)[C@H](O)[C@@H]1O |  | Non-toxic | 1090 µM | Not Active |  |  |  | 
CN(Cc1ccccc1)c1ncnc2c1ncn2[C@@H]1O[C@H](CO)[C@@H](O)[C@H]1O |  | Non-toxic | 120 µM | Not Active |  | Toxic |  | 
CCCN(CCC)c1ncnc2c1ncn2[C@@H]1O[C@H](CO)[C@@H](O)[C@H]1O |  | Non-toxic | 760 µM | Not Active |  |  |  | 
CSc1nc2ccccc2[nH]1 |  | Non-toxic |  | Not Active | Not Active |  |  | 
OC[C@H]1O[C@@H](n2cnc3c(S)ncnc32)[C@H](O)[C@@H]1O [THIOINOSINE] | 40 µM | Non-toxic |  |  | Not Active |  |  | 
CCOC(=O)C1CCCN(c2ncnc3c2ncn3[C@@H]2O[C@H](CO)[C@@H](O)[C@H]2O)C1 (stereo partly drawn) |  | Non-toxic | 700 µM | Not Active |  |  |  | 
Nc1cc(S)nc(N)n1 |  | Non-toxic |  | Not Active | Not Active |  | inactive | 
OC[C@H]1O[C@@H](n2cnc3c(O)ncnc32)[C@H](O)[C@@H]1O [INOSINE] |  | Non-toxic |  |  |  |  |  | 
OC[C@H]1O[C@@H](n2cnc3cncnc32)[C@H](O)[C@@H]1O [NEBULARINE] |  | Non-toxic |  | Not Active | Not Active |  |  | 
OC[C@H]1O[C@@H](n2cnc3c(SCc4ccccc4)ncnc32)[C@H](O)[C@@H]1O [6-BENZYLTHIOINOSINE] | 1040 µM | Non-toxic | 50 µM |  |  |  |  | 
Nc1ncc2ncn([C@@H]3O[C@H](CO)[C@@H](O)[C@H]3O)c2n1 |  | Non-toxic | 380 µM | Not Active |  |  |  | 

SMILES | IC50 [1, 7] | Activity [2] | IC50 [3, 8] | IC50 [1] | IC50 [3] | Activity [4] | Activity [5] | Ratio IC50 [6]
Oc1ncnc2[nH]ncc12 [ALLOPURINOL] |  | Non-toxic |  | Not Active | Not Active |  |  | 
Nc1ncnc2c1nc(N)n2[C@@H]1O[C@H](CO)[C@@H](O)[C@H]1O |  | Non-toxic |  | Not Active | Not Active |  | inactive | 
O=c1cc[nH]c(=S)[nH]1 [THIOURACIL] |  | Non-toxic |  | Not Active | Not Active |  | inactive | 
c1ccc(CNc2ncnc3nc[nH]c23)cc1 [6-BENZYLAMINOPURINE] |  | Non-toxic | 1550 µM | Not Active |  |  |  | 
Sc1nc2ccccc2[nH]1 [2-MERCAPTOBENZIMIDAZOLE] |  | Non-toxic |  | Not Active | Not Active |  |  | 
Nc1nc2nc[nH]c2c(=S)[nH]1 [THIOGUANINE] | 2 µM | Non-toxic |  |  | Not Active |  |  | 
Nc1nc2c(ncn2COC(CO)CO)c(=O)[nH]1 [GANCICLOVIR] |  | Non-toxic |  | Not Active | Not Active |  |  | 
N#Cc1ncnc2nc[nH]c12 |  | Non-toxic |  | Not Active | Not Active |  |  | 
C[n+]1cn([C@@H]2O[C@H](CO)[C@@H](O)[C@H]2O)c2nc[nH]c(=O)c21 |  | Non-toxic |  | Not Active | Not Active |  |  | 
Sc1ccncc1 [4-MERCAPTOPYRIDINE] |  | Non-toxic |  | Not Active | Not Active |  | inactive | 
Sc1ccccn1 [2-MERCAPTOPYRIDINE] |  | Non-toxic |  | Not Active | Not Active |  | inactive | 
Sc1ncccn1 [2-MERCAPTOPYRIMIDINE] |  | Non-toxic |  | Not Active | Not Active |  | inactive | 
CNc1ncnc2c1ncn2[C@@H]1O[C@H](CO)[C@@H](O)[C@H]1O |  | Non-toxic | 190 µM | Not Active |  |  |  | 
Sc1ncnc2nc[nH]c12 [MERCAPTOPURINE ANHYDROUS] | 400 µM | Non-toxic |  |  | Not Active |  |  | 
O=C(Nc1ncnc2c1ncn2[C@@H]1O[C@H](CO)[C@@H](O)[C@H]1O)c1ccccc1 |  | Non-toxic | 1140 µM | Not Active |  | Toxic |  | 
COc1nc(N)nc2c1ncn2[C@@H]1O[C@H](CO)[C@@H](O)[C@H]1O |  | Non-toxic | 350 µM | Not Active |  |  |  | 
O=c1ncnc2n([C@H]3O[C@@H](CO)[C@H](O)[C@@H]3O)[nH]cc1-2 [ALLOPURINOL RIBOSIDE] | 650 µM | Non-toxic |  |  | Not Active |  |  | 
CN(C)c1ncnc2c1ncn2[C@@H]1O[C@H](CO)[C@@H](O)[C@H]1O |  | Non-toxic |  | Not Active | Not Active |  |  | 
Nc1ncnc2c1ncn2[C@@H]1O[C@H](CO)[C@@H](O)[C@H]1O [ADENOSINE] |  | Non-toxic |  | Not Active | Not Active |  |  | 
Nc1nc2c(ncn2[C@@H]2O[C@H](CO)[C@@H](O)[C@H]2O)c(=S)[nH]1 [THIOGUANOSINE] | 4 µM | Non-toxic | 1000 µM |  |  |  |  | 300
Nc1nc(N)c2ncn([C@@H]3O[C@H](CO)[C@@H](O)[C@H]3O)c2n1 |  | Non-toxic | 700 µM | Not Active |  |  |  | 
CC(=O)N1CCN(c2ncnc3c2ncn3[C@@H]2O[C@H](CO)[C@@H](O)[C@H]2O)CC1 |  | Non-toxic | 50 µM | Not Active |  |  |  | 
